Experiments:
Experiment in all cases: activity assay, unused NAD+ converted to a fluorescent compound
Type in all cases: biochemical
PARP4 = target: T1, PARP4 (Homo sapiens, UniProt Q9UKK3)
T1 sequence (Q9UKK3 242-573 limits assumed): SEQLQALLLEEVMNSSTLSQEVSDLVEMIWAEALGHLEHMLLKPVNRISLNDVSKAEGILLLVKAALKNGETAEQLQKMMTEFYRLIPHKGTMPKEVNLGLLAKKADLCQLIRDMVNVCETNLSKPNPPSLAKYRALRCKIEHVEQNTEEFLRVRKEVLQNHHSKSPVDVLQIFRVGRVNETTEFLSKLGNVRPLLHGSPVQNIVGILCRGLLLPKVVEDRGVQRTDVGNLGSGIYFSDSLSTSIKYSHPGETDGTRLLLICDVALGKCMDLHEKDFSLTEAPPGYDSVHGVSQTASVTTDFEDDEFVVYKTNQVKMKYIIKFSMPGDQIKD
In short: (§1)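 PARP3 or PARP4 was expressed as an N-terminal His-tag construct in E. coli Rosetta2 (DE3) in autoinduction TB medium, overnight at 18 °C. It was purified by Ni-affinity followed by size-exclusion chromatography. Activity was read by converting residual NAD+ to a fluorescent product. Inhibitor was tested as half-log dilutions, with reactions in quadruplicate. IC50 was fitted with a four-variable sigmoidal dose–response curve.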

PARP16 = target: T2, PARP16 (Homo sapiens, UniProt Q8N5Y8)
T2 sequence (Q8N5Y8 5-279 limits assumed): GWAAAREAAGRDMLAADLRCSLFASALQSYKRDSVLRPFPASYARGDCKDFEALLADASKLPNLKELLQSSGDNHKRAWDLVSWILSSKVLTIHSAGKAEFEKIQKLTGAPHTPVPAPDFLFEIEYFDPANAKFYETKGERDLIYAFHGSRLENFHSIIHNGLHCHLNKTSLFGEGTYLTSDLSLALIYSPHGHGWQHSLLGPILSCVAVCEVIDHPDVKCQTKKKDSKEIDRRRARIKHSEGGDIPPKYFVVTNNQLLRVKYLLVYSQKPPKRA
In short: (§2)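 Human PARP12 or PARP16 carrying an N-terminal His tag was expressed in E. coli Rosetta2 (DE3) in autoinduction TB medium, overnight at 18 °C. It was purified by Ni-affinity and size-exclusion chromatography, then the His tag was cleaved with TEV protease. Unused NAD+ was converted to a fluorescent compound. Test compound was given in half-log dilutions, in quadruplicate. IC50 came from a four-variable sigmoidal dose–response fit.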

PARP3 = target: T3, PARP3 (Homo sapiens, UniProt Q9Y6F1)
T3 sequence (Q9Y6F1 1-533): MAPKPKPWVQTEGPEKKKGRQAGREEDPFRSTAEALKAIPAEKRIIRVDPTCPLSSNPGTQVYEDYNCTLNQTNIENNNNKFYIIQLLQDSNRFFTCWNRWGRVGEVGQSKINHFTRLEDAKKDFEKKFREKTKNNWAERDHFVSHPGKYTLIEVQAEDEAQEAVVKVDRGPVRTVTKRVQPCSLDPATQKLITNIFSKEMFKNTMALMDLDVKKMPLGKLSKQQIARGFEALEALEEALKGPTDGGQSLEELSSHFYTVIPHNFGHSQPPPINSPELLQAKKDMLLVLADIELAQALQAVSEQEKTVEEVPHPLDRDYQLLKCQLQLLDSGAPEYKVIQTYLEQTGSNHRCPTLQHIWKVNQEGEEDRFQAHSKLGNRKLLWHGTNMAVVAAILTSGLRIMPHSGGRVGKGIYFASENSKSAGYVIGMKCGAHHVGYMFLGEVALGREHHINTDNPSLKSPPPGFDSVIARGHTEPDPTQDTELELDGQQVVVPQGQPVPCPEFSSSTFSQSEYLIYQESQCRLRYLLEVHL
In short: as §1

PARP12 = target: T4, PARP12 (Homo sapiens, UniProt Q9H0J9)
T4 sequence (Q9H0J9 489-684 limits assumed): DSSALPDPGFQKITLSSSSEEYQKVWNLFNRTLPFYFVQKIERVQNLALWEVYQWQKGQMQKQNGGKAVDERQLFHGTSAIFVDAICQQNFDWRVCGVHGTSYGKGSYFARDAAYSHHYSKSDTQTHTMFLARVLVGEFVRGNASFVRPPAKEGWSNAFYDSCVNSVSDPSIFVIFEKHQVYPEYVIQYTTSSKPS
In short: as §2

## N#Cc1ccc(Oc2ccc(C(N)=O)cc2)cc1 [compound 10, 4‐(4‐cyanophenoxy)benzamide]
PARP4
  IC50: > 100 µM
PARP16
  IC50: > 10 µM
PARP3
  IC50: > 100 µM
PARP12
  IC50: > 10 µM

## NC(=O)c1ccc(Oc2cccc(C(N)=O)c2)cc1 [compound 20, 3‐(4‐carbamoylphenoxy)benzamide]
PARP4
  IC50: 7 µM
PARP16
  IC50: > 10 µM
PARP3
  IC50: > 100 µM
PARP12
  IC50: > 10 µM

From PMC8485830 (ChemistryOpen, 2021)
